Results on eleven compounds are retold here after ChEMBL document CHEMBL1122066, “Arylhydroxamic acid N,O-acyltransferase substrates. Acetyl transfer and electrophile generating activity of N-hydroxy-N-(4-alkyl-, 4-alkenyl-, and 4-cyclohexylphenyl)acetamides” (J Med Chem, 1982).

For assay [1], the species on record is Rattus norvegicus. Briefly: Tested for its arylhydroxamic acid N,O-Acyltransferase (AHAT) catalyzed transacetylation of aminoazobenzene with partially purified hepatic enzyme in rat. Format: functional. The method in brief:
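Rat liver AHAT came from 105000g cytosol, partially purified 2- to 3-fold by ammonium sulfate. It was assayed at 1.0 mg/mL protein in pH 7.0 pyrophosphate/1 mM DTT/KCl with hydroxamic acid (1.0 mM) and AAB (0.15 mM) for 5 min at 37 °C in air. The reaction was stopped with TCA/EtOH and read at 497 nm, with a heat-denatured enzyme control. Rates are mean ± SE, N = 3–4, run in triplicate.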

The test system of assay [2] is arylhydroxamic acid N,O-acyltransferase (Mesocricetus auratus). The assay is described as follows: Tested for its arylhydroxamic acid N,O-Acyltransferase (AHAT) catalyzed transacetylation of aminoazobenzene with partially purified hepatic enzyme in hamster. Further details: Rate: unit not given here.
The species named for assay [3] is Cricetulus griseus. The assay is described as follows: Tested for its arylhydroxamic acid N,O-Acyltransferase (AHAT) catalyzed transacetylation of aminoazobenzene with hamster hepatic enzyme after dialysis. Format: functional. The method in brief:
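Hamster enzyme (partially purified by ammonium sulfate) was preincubated 20 min at 37 °C in air with the hydroxamic acid; controls had ethanol only. It was then dialyzed 6 h at 4 °C against N2-sparged pH 7.0 pyrophosphate/1 mM DTT/2% EtOH with three buffer changes. Portions taken before and after dialysis were assayed with AAB plus the same hydroxamic acid for 5 or 8 min, read at 497 nm. Rates are nmol/mg/min, mean of two triplicate experiments.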

Assay [4] deals with Cricetinae gen. sp. Briefly: Aminoazobenzene transacetylation inhibition by partially purified hepatic enzyme using 4-chloro mercuri benzenesulfonate as inhibitor (1.0 mM) in hamster. Format: functional. Particulars: Cricetulus griseus. Put shortly:
(§1)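 Rat or hamster liver cytosol (105000g supernatant), partially purified by ammonium sulfate fractionation, was incubated 5 min with the sulfhydryl reagent (1.0 mM). AAB transacetylation was then run in pH 7.0 pyrophosphate/1 mM DTT at 37 °C with hydroxamic acid donor (1.0 mM final) and AAB (0.15 mM final). It was stopped with TCA/EtOH and read at 497 nm. Values are % inhibition, means of 2–3 triplicate experiments.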

The test system of assay [5] is Cricetinae gen. sp. Briefly: Aminoazobenzene transacetylation inhibition by partially purified hepatic enzyme using N-ethyl maleimide as inhibitor (1.0 mM) in hamster. Format: functional. Particulars: Cricetulus griseus. Put shortly:
as §1

The subject of assay [6] is Cricetinae gen. sp. The assay is described as follows: Aminoazobenzene transacetylation inhibition by partially purified hepatic enzyme using iodo acetamide as inhibitor (1.0 mM) in hamster. Format: functional. As to conditions: Cricetulus griseus. Put shortly:
as §1

Assay [7] is filed under the species Rattus norvegicus. Briefly: Aminoazobenzene transacetylation inhibition by partially purified hepatic enzyme using 4-chloro mercuri benzenesulfonate as inhibitor (1.0 mM) in rat. Format: functional. Put shortly: as §1
For assay [8], the species on record is Rattus norvegicus. Briefly: Aminoazobenzene transacetylation inhibition by partially purified hepatic enzyme using N-ethyl maleimide as inhibitor (1.0 mM) in rat. Format: functional. Put shortly: as §1
The species entered for assay [9] is Rattus norvegicus. Briefly: Aminoazobenzene transacetylation inhibition by partially purified hepatic enzyme using iodo acetamide as inhibitor (1.0 mM) in rat. Format: functional. Put shortly: as §1
Assay [10] concerns arylhydroxamic acid N,O-acyltransferase (Mesocricetus auratus). The assay is described as follows: Tested for its arylhydroxamic acid N,O-Acyltransferase (AHAT) catalyzed transacetylation of aminoazobenzene with hamster hepatic enzyme before dialysis.
For assay [11], the system named is Cricetinae gen. sp. Briefly: Aminoazobenzene transacetylation inhibition by partially purified hepatic enzyme using iodo acetamide as inhibitor (1.0 mM) in hamster. As to conditions: at 1 mM.
Assay [12] deals with arylhydroxamic acid N,O-acyltransferase (Mesocricetus auratus). The assay is described as follows: Tested for its arylhydroxamic acid N,O-Acyltransferase (AHAT) catalyzed transacetylation of aminoazobenzene with hamster hepatic enzyme after dialysis.

SMILES strings stand for the structures.

With `CC(=O)N(O)c1ccc(C)cc1`, the Rate in assay [1] stood at 1.1 nmol/min/mg; in assay [2], 2.1.

As to `CCCCCc1ccc(N(O)C(C)=O)cc1`, the Rate was determined as 5.2 nmol/min/mg in assay [1] and 13.8 in assay [2].

Turning to `CCCc1ccc(N(O)C(C)=O)cc1`, the Rate in [1] stood at 3.1 nmol/min/mg; in assay [2], 5.3.

As to `C=Cc1ccc(N(O)C(C)=O)cc1`, the Rate stood at 3.3 nmol/min/mg in [1] and 6.6 in assay [2].

Consider `CC(=O)N(O)c1ccc(-c2ccccc2)cc1`, for which the Rate (mg of protein) in assay [3] was 6.9; in [10], 6.3. Further, the results for the Rate in [1] and in assay [2] were 5.8 nmol/min/mg and 22.4, respectively. The inhibition (usually the percentage by which the read-out fell short of the control) came to 100% in [4]; 100% in [5]; 100% in [6]; 100% in assay [7]; 92% in assay [8]; 95% in assay [9].

For `CCc1ccc(N(O)C(C)=O)cc1`, the values for the Rate in assay [1] and in [2] were 2.1 nmol/min/mg and 3.5, respectively.

On to `CC(=O)N(O)c1ccccc1`, for which the Rate in assay [1] worked out at 0.2 nmol/min/mg; in assay [2] it was 0.6.

Consider `C/C=C/c1ccc(N(O)C(C)=O)cc1`, for which the Rate in assay [1] came out at 5.9 nmol/min/mg; in assay [2], 13.

`CC(=O)N(O)c1ccc(C=C(C)C)cc1`: the Rate in assay [1] came out at 5.7 nmol/min/mg; in [2] it was 13.1.

Take `CC(=O)N(O)c1ccc(C2CCCCC2)cc1`: the Rate in assay [1] turned out to be 4.7 nmol/min/mg. The inhibition was 100% in assay [4] (at 1 mM); 96% in [5] (at 1 mM); 100% in assay [7] (at 1 mM); 100% in assay [8] (at 1 mM); 99% in [9] (at 1 mM); 100% in [11]. The values for the Rate (mg of protein) in assay [12], in [10] and in assay [2] were 1.7, 3.2 and 9.4, respectively.

For the compound `CCCCc1ccc(N(O)C(C)=O)cc1`, the results for the Rate in [1] and in assay [2] were 4.7 nmol/min/mg and 8.8, respectively.
